In assay [1] the test system is Canis familiaris. Nature of the assay: Compound was tested for diuretic activity in dogs at 5 mg/kg dose after oral administration measured as microequivalent of Cl-/minute. It counts as functional, Canis lupus familiaris, Urine. The procedure, abridged: (§1)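 Oral dog test: water loading (250 mL po, then 500 mL 1 h later). One hour later bladders were emptied by catheter and compound or placebo given in gelatin capsules. Dogs were kept in metabolism cages. Voided urine plus catheterized bladder urine was pooled at 5 h, and Na+, K+ and Cl- were measured by standard methods. Geometric means are reported.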

Assay [2] deals with Canis familiaris. Nature of the assay: Compound was tested for diuretic activity in dogs at 5 mg/kg dose after oral administration measured as microequivalent of K+/minute. Type of assay: functional, Canis lupus familiaris, Urine. A digest of the protocol:
as §1

Assay [3] concerns Canis familiaris. The experiment in a line: Compound was tested for diuretic activity in dogs at 5 mg/kg dose after oral administration measured as microequivalent of Na+/minute. Type of assay: functional, Canis lupus familiaris, Urine. A digest of the protocol: as §1
Assay [4] relates to Canis familiaris. Nature of the assay: Compound was tested for diuretic activity in dogs at 5 mg/kg dose after intravenous administration activity is measured as microequivalent of Cl-/minute (Control/Drug treated). It counts as functional, Canis lupus familiaris, Urine. The following applies: in the assay text read “oral” for “intravenous”.
Assay [5] concerns Canis familiaris. The experiment in a line: Compound was tested for diuretic activity in dogs at 5 mg/kg dose after intravenous administration measured as microequivalent of K+/minute (Control/Drug treated). It counts as functional, Canis lupus familiaris, Urine. The following applies: in the assay text read “oral” for “intravenous”.
Assay [6] relates to Rattus norvegicus. The experiment in a line: Natriuretic activity in rats at 27 mg/kg of dosage; mequiv of Na. Type of assay: functional. A digest of the protocol:
(§2)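 Rats housed three per metabolism cage received placebo vehicle or compound as a suspension in a final volume of 5.0 mL orally, with placebo groups run concurrently. Urine was collected over 0–5 h and analysed for Na+, K+ and Cl− by standard methods. Values are mequiv per cage, given as geometric means of three cages per dose level.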

Assay [7] deals with Rattus norvegicus. The experiment in a line: Natriuretic activity in rats at 3 mg/kg of dosage; mequiv of Na. It counts as functional. A digest of the protocol: as §2
Assay [8] deals with Rattus norvegicus. Nature of the assay: Natriuretic activity in rats at 81 mg/kg of dosage; mequiv of Na. It counts as functional. The procedure, abridged: as §2
Assay [9] has as its system Rattus norvegicus. The experiment in a line: Natriuretic activity in rats at 9 mg/kg of dosage; mequiv of Na. It counts as functional. The procedure, abridged:
as §2

For assay [10], the system named is Canis familiaris. Nature of the assay: Diuretic activity in dogs following 5 mg/kg oral administration.
Assay [11] concerns Canis familiaris. The experiment in a line: Compound was tested for diuretic activity in dogs at 5 mg/kg dose after oral administration measured as microequivalent of Na+/minute.
The subject of assay [12] is Canis familiaris. The experiment in a line: Compound was tested for diuretic activity in dogs at 5 mg/kg dose after intravenous administration, activity is expressed as urine volume; 1/2. Type of assay: functional, Canis lupus familiaris.
Assay [13] relates to Canis familiaris. The experiment in a line: Compound was tested for diuretic activity in dogs at 5 mg/kg dose after intravenous administration measured as microequivalent of Na+/minute; 5/95 (Control/Drug treated). Type of assay: functional, Canis lupus familiaris, Urine.
Assay [14] relates to Canis familiaris. The experiment in a line: Compound was tested for diuretic activity in dogs at 5 mg/kg dose after intravenous administration measured as microequivalent of Cl-/minute; 4/72 (Control/Drug treated). Type of assay: functional, Canis lupus familiaris, Urine. A digest of the protocol: (§3)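 Intravenous dog clearance study. A priming iv injection of 1.5 mL/kg isoosmotic pH 7.4 phosphate buffer (20 mg PO4/kg) was given first. This was followed by infusion of 3 mL/min pH 7.4 buffer containing 4% mannitol (6.9 mg PO4/min) throughout the experiment. Urinary Na+, K+ and Cl- were measured by standard methods. Each value is the mean of the two highest consecutive 15-min collections.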

The subject of assay [15] is Canis familiaris. Nature of the assay: Compound was tested for diuretic activity in dogs at 5 mg/kg dose after intravenous administration measured as microequivalent of K+/minute; 6/37 (Control/Drug treated). It counts as functional, Canis lupus familiaris, Urine. The procedure, abridged: as §3
For assay [16], the system named is Rattus norvegicus. Nature of the assay: Compound was tested for natriuretic activity in rats at 3 mg/kg of dosage; mequiv of Na+ x 100/cage. It counts as functional. A digest of the protocol: as §2
Assay [17] deals with Canis familiaris. The experiment in a line: Compound was tested for diuretic activity in dogs at 5 mg/kg dose after intravenous administration measured as microequivalent of Cl-/minute; 6/70 (Control/Drug treated). Type of assay: functional, Canis lupus familiaris, Urine. The procedure, abridged:
as §3

Assay [18] has as its system Canis familiaris. Nature of the assay: Compound was tested for diuretic activity in dogs at 5 mg/kg dose after intravenous administration measured as microequivalent of K+/minute; 10/18 (Control/Drug treated). Type of assay: functional, Canis lupus familiaris, Urine. The procedure, abridged: as §3
A further assay has as its system Pan troglodytes. Nature of the assay: Compound was tested for natriuretic activity in chimpanzee at 5 mg/kg dose activity is measured as microequivalent of Na+/minute; muequiv of Na+/min. It counts as functional. A digest of the protocol: (§4)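 Inulin iv gave GFR; urate and inulin clearances and Na+, K+, Cl- excretion were measured by AutoAnalyzer. Controls were three 20-min periods; compound was given orally in aqueous solution via nasal catheter. Response was the mean of eight 15-20 min periods, reported as treatment minus control from single experiments.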

For assay [19], the system named is Canis familiaris. The experiment in a line: Compound was tested for diuretic activity in dogs at 5 mg/kg dose after intravenous administration measured as microequivalent of Na+/minute; 13/565 (Control/Drug treated). It counts as functional, Canis lupus familiaris, Urine.
The test system of assay [20] is Canis familiaris. Nature of the assay: Compound was tested for diuretic activity in dogs at 5 mg/kg dose after intravenous administration measured as microequivalent of K+/minute; 9/46 (Control/Drug treated). It counts as functional, Canis lupus familiaris, Urine. A digest of the protocol: as §3
In assay [21] the test system is Canis familiaris. Nature of the assay: Compound was tested for diuretic activity in dogs at 5 mg/kg dose after intravenous administration measured as microequivalent of Cl-/minute; 2/612 (Control/Drug treated). It counts as functional, Canis lupus familiaris, Urine. The procedure, abridged:
as §3

For assay [22], the system named is Canis familiaris. The experiment in a line: Compound was tested for diuretic activity in dogs at 5 mg/kg dose after intravenous administration, activity is expressed as urine volume; 0.6/6. Type of assay: functional, Canis lupus familiaris.
For assay [23], the system named is Rattus norvegicus. The experiment in a line: Compound was tested for natriuretic activity in rats at 27 mg/kg of dosage. Type of assay: functional. The procedure, abridged: as §2
The nature of assay [24]: Compound was tested for natriuretic activity in chimpanzee at 5 mg/kg dose activity is measured as ratio of clearance of urate / […]; Curate/Cinulin. Type of assay: functional. The procedure, abridged: as §4
For assay [25], the system named is Canis familiaris. The experiment in a line: Compound was tested for diuretic activity in dogs at 5 mg/kg dose after intravenous administration measured as microequivalent of Cl-/minute (Control/Drug treated). Type of assay: functional, Canis lupus familiaris, Urine. The note with it: in the assay text read “oral” for “intravenous”.
In assay [26] the test system is Canis familiaris. Nature of the assay: Compound was tested for diuretic activity in dogs at 5 mg/kg dose after oral administration, activity is expressed as urine volume.

On to `CCOC(=O)C1Cc2cc(C(=O)c3cccs3)c(Cl)c(Cl)c2O1` (stereo not given), for which the Oral activity in the assay on Canis familiaris [1] was 8.7; in the assay with Canis familiaris [2], 1.6; in the assay with Canis familiaris [3], 7.7; with Canis familiaris [4], 8.7; with Canis familiaris [5], 1.6; in the assay with Rattus norvegicus [6], 128. Further, the Oral activity with Rattus norvegicus [7] was 76; in the assay with Rattus norvegicus [8] it was 167; in the assay on Rattus norvegicus [9], 87; in the assay on Canis familiaris [11], 7.7. Moreover, the Urine volume in the assay on Canis familiaris [10] turned out to be 166 mL.
With `Cc1c(C(=O)c2cccs2)cc2c(c1C)OC(C(=O)O)C2` (stereo not given), the Urine volume in the assay with Canis familiaris [12] came out at 1 mL/min. Further, in the assay with Canis familiaris [13], the Na+ excretion turned out to be 95 µequiv/min. The Cl- excretion in the assay with Canis familiaris [14] is 72 µequiv/min. Besides, the K+ excretion in the assay with Canis familiaris [15] was 37 µequiv/min. The Oral activity with Rattus norvegicus [6] is 61; in the assay with Rattus norvegicus [16], 29; with Rattus norvegicus [8] it was 71; in the assay with Rattus norvegicus [9], 68.
In the case of `COc1ccc(C(=O)c2cc3c(c(Cl)c2Cl)OC(C(=O)O)C3)cc1` (stereo not given), the Oral activity is given as 17.8 in the assay with Canis familiaris [1]; 2.9 in the assay with Canis familiaris [2]; 14.4 with Canis familiaris [3]; 129 in the assay on Rattus norvegicus [6]; 40 in the assay with Rattus norvegicus [7]; 194 in the assay on Rattus norvegicus [8]. In the assay on Rattus norvegicus [9], the Oral activity stood at 96. The Cl- excretion in the assay on Canis familiaris [17] was found to be 70 µequiv/min. In addition, the K+ excretion with Canis familiaris [18] turned out to be 18 µequiv/min. The Urine volume in the assay on Canis familiaris [10] was determined as 307 mL.
As to `O=C(O)C1Cc2cc(Cc3cccs3)c(Cl)c(Cl)c2O1` (stereo not given), the Oral activity in the assay on Pan troglodytes is listed as 206; in the assay with Canis familiaris [1], 40.6; in the assay with Canis familiaris [2] it was 7.4; in the assay with Canis familiaris [3], 30.1; in the assay on Rattus norvegicus [23] it was 19; in the assay with Rattus norvegicus [7], 7. For the same molecule, the Oral activity with Rattus norvegicus [8] is reported as 21; with Rattus norvegicus [9], 19. Also, in the assay with Canis familiaris [19], the Na+ excretion was 565 µequiv/min. Moreover, the K+ excretion in the assay with Canis familiaris [20] was 46 µequiv/min. Moreover, in the assay on Canis familiaris [21], the Cl- excretion came to 612 µequiv/min. Also, the Urine volume in the assay on Canis familiaris [22] turned out to be 0.6 mL/min; in the assay with Canis familiaris [10] it was 433 mL. In addition, in [24], the Ratio was found to be 0.185.
On to `O=CC1Cc2cc(C(=O)c3cccs3)c(Cl)c(Cl)c2O1` (stereo not given), for which the Oral activity with Canis familiaris [1] worked out at 21.6; with Canis familiaris [2], 3.1; in the assay on Canis familiaris [3], 16.3; in the assay on Canis familiaris [25], 21.6; with Canis familiaris [5], 3.1; in the assay with Rattus norvegicus [6], 107. Besides, the Oral activity with Rattus norvegicus [7] turned out to be 74; in the assay on Rattus norvegicus [8], 144; in the assay on Rattus norvegicus [9], 84; in the assay with Canis familiaris [26], 337 mL; in the assay with Canis familiaris [11], 16.3. For the same molecule, the Urine volume in the assay with Canis familiaris [10] is 337 mL.

The record behind these values is ChEMBL document CHEMBL1121663, “(Acylaryloxy)acetic acid diuretics. 3. 2,3-Dihydro-5-acyl-2-benzofurancarboxylic acids, a new class of uricosuric diuretics” (1981).
